Converted amounts (≈) assume the structure as drawn. The source made the active and inactive calls. The rule behind the calls is not given here.
Experiments:
Candida albicans [1] = assay: Fungicidal activity against Candida albicans ATCC 10231 at 4 times MIC incubated for 24 hrs by time kill assay; assay type: functional
Procedure, shortened: (§1)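 Overnight YPD cultures were diluted in RPMI 1640 to OD600 0.12–0.13; initial inoculum 1–4 × 10^5 CFU/mL. […] Shaken at 200 rpm, 35 °C, for 24 h, sampling at 0, 3, 6, 9, 12 and 24 h. Serial dilutions were plated on PDA and CFU counted; detection limit 100 CFU/mL; duplicate.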

Candida albicans [2] = assay: Antifungal activity against Candida albicans ATCC 10231 after 48 hrs by broth dilution method; assay type: functional; conditions: ATCC 10231, 48 h
Candida albicans [3] = assay: Antifungal activity against Candida albicans ATCC 64124 after 48 hrs by broth dilution method; assay type: functional; conditions: Candida albicans, ATCC 64124, 48 h
Procedure, shortened: (§2)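 CLSI M27-A3 broth microdilution with minor modifications. Overnight YPD culture grown at 35 °C, 200 rpm, adjusted to OD600 0.12, diluted in RPMI 1640 buffered to pH 7.0 with 0.165 M MOPS to a final 1–2 × 10^3 CFU/mL. Test compounds at 0.015–31.3 µg/mL, 48 h at 35 °C, DMSO <1.25%. […] Triplicate.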

Candida albicans [4] = assay: Antifungal activity against itraconazole and fluconazole resistant Candida albicans ATCC 90819 after 48 hrs by broth dilution method; assay type: functional; conditions: Candida albicans, ATCC 90819, 48 h; procedure, shortened: as §2
Candida albicans [5] = assay: Antifungal activity against itraconazole and fluconazole susceptible Candida albicans ATCC MYA-2310 after 48 hrs by broth dilution method; assay type: functional; conditions: Candida albicans, ATCC MYA-2310, 48 h
Candida albicans [6] = assay: Antifungal activity against itraconazole and fluconazole resistant Candida albicans ATCC MYA-1237 after 48 hrs by broth dilution method; assay type: functional; conditions: Candida albicans, ATCC MYA-1237, 48 h; procedure, shortened: as §2
Candida albicans [7] = assay: Antifungal activity against itraconazole and fluconazole resistant Candida albicans ATCC MYA-1003 after 48 hrs by broth dilution method; assay type: functional; conditions: Candida albicans, ATCC MYA-1003, 48 h; procedure, shortened: as §2
Nakaseomyces glabratus = assay: Antifungal activity against Candida glabrata ATCC 2001 after 48 hrs by broth dilution method; assay type: functional, CBS 138; conditions: Nakaseomyces glabratus, CBS 138, 48 h
Pichia kudriavzevii = assay: Antifungal activity against Candida krusei ATCC 6258 after 48 hrs by broth dilution method; assay type: functional; conditions: Pichia kudriavzevii, ATCC 6258, 48 h
Procedure, shortened: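 Yeasts tested per CLSI M27-A3 with minor changes. An overnight YPD culture (35 °C, 200 rpm) was adjusted to OD600 0.12 and diluted in MOPS-buffered RPMI 1640 (pH 7.0) to a final 1–2 × 10^3 CFU/mL. Compounds 0.015–31.3 µg/mL, DMSO <1.25%.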

Candida parapsilosis [8] = assay: Antifungal activity against Candida parapsilosis ATCC 22019 after 48 hrs by broth dilution method; assay type: functional; conditions: Lodderomyces parapsilosis, ATCC 22019, 48 h
Aspergillus flavus = assay: Antifungal activity against Aspergillus flavus ATCC MYA-3631 after 48 hrs by broth dilution method; assay type: functional; conditions: ATCC MYA-3631, 48 h
Aspergillus nidulans [9] = assay: Antifungal activity against Aspergillus nidulans ATCC 38163 after 48 hrs by broth dilution method; assay type: functional; conditions: Aspergillus nidulans, ATCC 38163, 48 h
Procedure, shortened: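 A. nidulans run per CLSI M38-A2. PDA spores were filtered through glass wool and counted by hemocytometer. Test range 0.03–31.3 µg/mL in MOPS-buffered RPMI 1640 (pH 7.0), final 5 × 10^5 CFU/mL.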

Aspergillus terreus = assay: Antifungal activity against Aspergillus terreus ATCC MYA-3633 after 48 hrs by broth dilution method; assay type: functional; conditions: Aspergillus terreus, ATCC MYA-3633, 48 h
Procedure, shortened: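 Molds tested per CLSI M38-A2. Spores were harvested from sporulating PDA cultures by filtering through glass wool and counted on a hemocytometer. Serial dilutions (0.03–31.3 µg/mL) were made in RPMI 1640 buffered to pH 7.0 with 0.165 M MOPS, final inoculum 5 × 10^5 CFU/mL.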

Candida albicans [10] = assay: Antifungal activity against Candida albicans ATCC 10231 after 48 hrs in the presence of 10% FBS by broth dilution method; assay type: functional; conditions: ATCC 10231, 48 h
Candida parapsilosis [11] = assay: Antifungal activity against Candida parapsilosis ATCC 22019 after 48 hrs in the presence of 10% FBS by broth dilution method; assay type: functional; conditions: Lodderomyces parapsilosis, ATCC 22019, 48 h
Aspergillus nidulans [12] = assay: Antifungal activity against Aspergillus nidulans ATCC 38163 after 48 hrs in the presence of 10% FBS by broth dilution method; assay type: functional; conditions: ATCC 38163, 48 h
Candida albicans [13] = assay: Antibiofilm activity against voriconazole resistant Candida albicans ATCC 64124 sessile cells incubated for 24 hrs by XTT reduction assay; assay type: functional; conditions: ATCC 64124, 24 h
Procedure, shortened: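 Strain B grown overnight in YPD broth at 35 °C, diluted to OD600 0.1 (~10^6 CFU/mL), then grown statically for 24 h at 37 °C to form biofilm. Washed with PBS, then drug in RPMI 1640 at 0.12–62.5 µg/mL for 24 h at 37 °C. Read-out: XTT 0.5 mg/mL with menadione 1 µM, 2 h, A490. SMIC50/SMIC80 are 50%/80% decreases versus drug-free biofilm. Duplicate.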

Candida parapsilosis [14] = assay: Fungistatic activity against Candida parapsilosis ATCC 22019 up to 8 times MIC incubated for 24 hrs by time kill assay; assay type: functional; procedure, shortened: as §1
HEK293 = assay: Cytotoxicity against HEK293 cells at 7.8 ug/mL after 24 hrs by resazurin-based fluorescence assay; assay type: cell-based; conditions: human, hek293, 24 h
Procedure, shortened: (§3)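 Cells grown in DMEM with 10% FBS at 37 °C, 5% CO2, and seeded at 10000 (HEK-293) or 3000 (BEAS-2B, A549) per well. After 16 h, exposed 24 h to 0.13–31 µg/mL final in medium with 0.1–0.4% DMSO. Resazurin added for 6–10 h; fluorescence read at 560/590 nm and survival normalized to DMSO control after background subtraction. Triton X-100 12.5% v/v positive control; duplicate.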

BEAS-2B = assay: Cytotoxicity against human BEAS2B cells at 7.8 ug/mL after 24 hrs by resazurin-based fluorescence assay; assay type: cell-based; procedure, shortened: as §3
A549 [15] = assay: Cytotoxicity against human A549 cells up to 7.8 ug/mL after 24 hrs by resazurin based fluorescence assay; assay type: cell-based; conditions: a549, 24 h; procedure, shortened: as §3
Candida albicans [16] = assay: Antifungal activity against Candida albicans ATCC 10231 at 3.9 ug/mL incubated for 1 hr by propidium iodide staining-based fluorescence microscopic method; assay type: functional
Procedure, shortened: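 C. albicans ATCC 10231 from an overnight YPD culture (35 °C, 200 rpm) was transferred into RPMI 1640 and exposed to drug. Membrane integrity was assessed by uptake of propidium iodide under fluorescence microscopy.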

Candida albicans [17] = assay: Inhibition of 14alpha-demethylase in Candida albicans ATCC 10231 assessed as ergosterol levels at […] by GC-MS analysis; parameters: scale not given: the % may be the effect or the level left
Candida albicans [18] = assay: Inhibition of 14alpha-demethylase in Candida albicans ATCC 10231 assessed as lanosterol levels at […] by GC-MS analysis; parameters: scale not given: the % may be the effect or the level left
Candida albicans [19] = assay: Inhibition of 14alpha-demethylase in Candida albicans ATCC 10231 assessed as eburicol levels at […] by GC-MS analysis; parameters: scale not given: the % may be the effect or the level left
Candida albicans [20] = assay: Inhibition of 14alpha-demethylase in Candida albicans ATCC 10231 assessed as 14alpha-methyl ergosta-8,24(28)-dien-3beta,6alpha-diol levels at […] by GC-MS analysis; parameters: scale not given: the % may be the effect or the level left
[21] = Aqueous solubility of the compound; assay type: physicochemical; conditions: buffer
[22] = Solubility of the compound in DMSO; assay type: physicochemical
Candida albicans [23] = assay: Inhibition of 14alpha-demethylase in Candida albicans ATCC 10231 assessed as total sterol levels at […] by GC-MS analysis; parameters: scale not given: the % may be the effect or the level left
Candida albicans [24] = assay: Antifungal activity against itraconazole and fluconazole susceptible Candida albicans ATCC MYA-2876 after 48 hrs by broth dilution method; assay type: functional; conditions: Candida albicans, ATCC MYA-2876, 48 h
A549 [25] = assay: Cytotoxicity against human A549 cells up to 15.5 ug/mL after 24 hrs by resazurin-based fluorescence assay; assay type: cell-based; conditions: a549, 24 h; procedure, shortened: as §3

SMILES	MIC (Candida albicans [2])	MIC (Candida albicans [3])	MIC (Candida albicans [4])	MIC (Candida albicans [5])	MIC (Candida albicans [6])	MIC (Candida albicans [7])	MIC (Nakaseomyces glabratus)	MIC (Pichia kudriavzevii)	MIC (Candida parapsilosis [8])	MIC (Aspergillus flavus)	MIC (Aspergillus nidulans [9])	MIC (Aspergillus terreus)	Activity (HEK293)	Activity (BEAS-2B)	also measured
CCCCCCCCCCN1CCN(CC(O)(Cn2cncn2)c2ccc(F)cc2F)CC1 (stereo unspecified)	2.1 µM (≈ 0.974 µg/mL)	8.4 µM (≈ 3.89 µg/mL)	8.4 µM (≈ 3.89 µg/mL)	16.8 µM (≈ 7.79 µg/mL)	16.8 µM (≈ 7.79 µg/mL)	8.4 µM (≈ 3.89 µg/mL)	> 67.5 µM	4.2 µM (≈ 1.95 µg/mL)	0.03 µM (≈ 0.0139 µg/mL)	0.5 µM (≈ 0.232 µg/mL)	2.1 µM (≈ 0.974 µg/mL)	2.1 µM (≈ 0.974 µg/mL)	Toxic	Toxic	Activity (Candida albicans [1]): Active; MIC (Candida albicans [10]): 0.975 µg/mL; MIC (Candida parapsilosis [11]): 0.06 µg/mL; MIC (Aspergillus nidulans [12]): 0.975 µg/mL; MIC50 (Candida albicans [13]): 15.6 µg/mL (≈ 33.6 µM); MIC80 (Candida albicans [13]): 62.5 µg/mL (≈ 135 µM); Activity (Candida parapsilosis [14]): Active; Activity (A549 [15]): Non-Toxic; Activity (Candida albicans [16]): inactive; Activity (Candida albicans [17]): 30.1%; Activity (Candida albicans [18]): 33.4%; Activity (Candida albicans [19]): 1.25%; Activity (Candida albicans [20]): 15.4%; solubility [21]: Soluble; solubility [22]: Soluble; Activity (Candida albicans [23]): 2.8 to 14.4%
CCCCCCCCN1CCN(CC(O)(Cn2cncn2)c2ccc(F)cc2F)CC1 (stereo unspecified)	9 µM (≈ 3.92 µg/mL)	71.9 µM (≈ 31.3 µg/mL)	35.8 µM (≈ 15.6 µg/mL)	> 71.9 µM	71.9 µM (≈ 31.3 µg/mL)	2.2 to 71.9 µM (≈ 0.958 to 31.3 µg/mL)	35.8 µM (≈ 15.6 µg/mL)	17.9 µM (≈ 7.8 µg/mL)	0.1 µM (≈ 0.0436 µg/mL)	4.5 µM (≈ 1.96 µg/mL)	9 µM (≈ 3.92 µg/mL)	9 µM (≈ 3.92 µg/mL)	Toxic	Toxic	MIC (Candida albicans [24]): 71.9 µM (≈ 31.3 µg/mL); Activity (A549 [25]): Non-Toxic

— ChEMBL document CHEMBL4024783, “Alkylated Piperazines and Piperazine-Azole Hybrids as Antifungal Agents” (J Med Chem, 2018)
